# Results taken from ChEMBL document CHEMBL3259708, “Thienoquinolines as novel disruptors of the PKCε/RACK2 protein-protein interaction” (J Med Chem, 2014).
# Columns and labels:
# [1] = target: T1, Protein kinase C epsilon type (Homo sapiens) (UniProt Q02156); experiment: (§1) Inhibition of recombinant PKCepsilon (unknown origin)-MBP-tagged RACK2 interaction after 1 hr by ELISA-based assay relative to untreated control; set-up: residual binding, % of control: concentration or dose not given beside the values; conditions: values are per cent of control
# T1 sequence (whole entry): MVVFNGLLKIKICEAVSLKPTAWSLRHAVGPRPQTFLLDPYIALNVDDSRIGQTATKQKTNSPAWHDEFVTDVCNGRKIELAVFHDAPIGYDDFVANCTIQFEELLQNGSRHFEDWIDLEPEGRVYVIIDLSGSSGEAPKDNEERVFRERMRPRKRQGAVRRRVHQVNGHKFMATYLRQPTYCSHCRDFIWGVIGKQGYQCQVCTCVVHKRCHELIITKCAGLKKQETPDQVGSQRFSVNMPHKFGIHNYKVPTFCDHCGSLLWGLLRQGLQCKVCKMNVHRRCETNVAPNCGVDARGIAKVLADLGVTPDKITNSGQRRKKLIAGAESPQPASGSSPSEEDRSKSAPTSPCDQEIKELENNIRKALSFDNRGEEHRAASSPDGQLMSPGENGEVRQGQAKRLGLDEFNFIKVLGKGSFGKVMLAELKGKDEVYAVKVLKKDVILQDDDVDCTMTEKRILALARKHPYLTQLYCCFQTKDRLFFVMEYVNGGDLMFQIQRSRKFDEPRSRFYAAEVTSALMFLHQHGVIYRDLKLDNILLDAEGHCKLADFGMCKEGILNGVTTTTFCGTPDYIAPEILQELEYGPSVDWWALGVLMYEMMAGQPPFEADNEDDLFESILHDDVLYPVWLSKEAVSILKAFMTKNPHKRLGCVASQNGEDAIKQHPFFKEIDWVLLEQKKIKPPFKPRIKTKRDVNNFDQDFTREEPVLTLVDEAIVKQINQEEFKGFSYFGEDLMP
# Method in brief: (§2)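 ELISA: plates coated with 100 ng recombinant PKCε in 20 mM Tris-HCl/100 mM NaCl pH 7.5 overnight at 4 °C, blocked with 3% BSA; PKCε activated 10 min at 30 °C with 60 μg/mL phosphatidylserine and 100 nM TPA; RACK2-MBP preincubated with agent 30 min, then 500 ng added for 1 h binding; anti-RACK2/HRP detection, ABTS at 420 nm; four experiments, quadruplicates, normalized to control; IC50 via CalcuSyn.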
# [2] = target: T2, Protein kinase C epsilon type (Homo sapiens, UniProt Q02156); experiment: as §1; method in brief: as §2
# T2 sequence (Q02156 whole entry): T1 sequence (whole entry)
Compound,"residual binding, % of control [1]",IC50 [2]
CC(=O)c1cccc(NC(=O)c2cc3cc4cc5c(cc4nc3s2)OCO5)c1,51.2%,
COC(=O)c1cccc(NC(=O)c2sc3nc4cc5c(cc4cc3c2N)OCO5)c1,30.8%,
C/C(=N\O)c1cccc(NC(=O)c2sc3nc4cc5c(cc4cc3c2N)OCCO5)c1,46.2%,
H-EAVSLKPTRRRRRRR-OH,,1.02 µM
C/C(=N\OCC(=O)O)c1cccc(NC(=O)c2sc3nc4cc5c(cc4cc3c2N)OCCO5)c1,59.3%,
Nc1c(C(=O)Nc2cccc(Cl)c2)sc2nc3cc4c(cc3cc12)OCCO4,58%,
O=C1NC(=O)N(Cc2ccccc2)C(=O)/C1=C\c1ccc2c(c1)OCO2,,28.5 µM
CC(=O)c1cccc(NC(=O)c2sc3nc4cc5c(cc4cc3c2N)OCO5)c1,58.9%,
CCOc1ccc2nc3sc(C(=O)Nc4ccc(F)cc4)c(N)c3cc2c1,60.5%,
CCOC(=O)Cc1csc(NC(=O)c2sc3nc4ccc(OCC)cc4cc3c2N)n1,32.4%,
COc1ccc(NC(=O)c2sc3nc4ccccc4cc3c2N)cc1,42.7%,
COC(=O)c1cccc(NC(=O)c2sc3nc4cc5c(cc4cc3c2N)OCCO5)c1,90.9%,
